# Experimental data: ChEMBL document CHEMBL3259663, “3-Amido-3-aryl-piperidines: A Novel Class of Potent, Selective, and Orally Active GlyT1 Inhibitors” (ACS Med Chem Lett, 2014)
# Legend:
# [1] = Fraction unbound in mouse at 7.7 mg/kg, po; format: ADME, organism-based; set-up: dose 7.7 mg/kg, route oral; details: in vivo, read-out: PPB
# Summary of the method: (§1)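 Mouse PK after a 7.7 mg/kg oral dose. Brain/plasma ratio taken at 1.5 h. Values are the average of two independent experiments.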
# Striatum [2] = test: Maximal induction of extracellular glycine level in rat striatum at 10 mg/kg, po relative to basal level; format: functional
# Summary of the method: (§2)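 Rat striatal microdialysis after a 10 mg/kg oral dose. Extracellular glycine measured as fold over basal levels, with sampling stopped at 3 h. Plasma and brain exposures determined at 3 h post-dose. n = 6.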
# [3] = Ratio of drug level from brain to plasma rat at 10 mg/kg, po; format: ADME, organism-based; set-up: dose 10 mg/kg, route oral; details: brain and plasma, read-out: BPR; summary of the method: as §2
# [4] = Solubility of the compound at pH 6.5 by lyophilization solubility assay; format: physicochemical; details: buffer
# Summary of the method: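 Lyophilization solubility assay. DMSO solution of compound is lyophilized, dissolved in 0.05 M phosphate buffer pH 6.5, stirred 1 h, then shaken 2 h.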
# [5] = Clearance in mouse at 1.7 mg/kg, iv; format: ADME, organism-based; set-up: dose 1.7 mg/kg, route intravenous; details: in vivo
# Summary of the method: (§3)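 Mouse PK, single iv dose of 1.7 mg/kg. Values are the average of two independent experiments.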
# MDR1A (P-gp) = test: Efflux ratio of permeability in pig LLC-PK1 cells expressing mouse MDR1A; format: ADME, cell-based, Sus scrofa
# Summary of the method: (§4)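 Efflux ratio measured in LLC-PK1 cells stably expressing human MDR1 or mouse MDR1A.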
# [6] = target: T1, Sodium- and chloride-dependent glycine transporter 1 (Mus musculus, UniProt P28571); test: Inhibition of mouse GlyT1
# T1 sequence (P28571 whole entry): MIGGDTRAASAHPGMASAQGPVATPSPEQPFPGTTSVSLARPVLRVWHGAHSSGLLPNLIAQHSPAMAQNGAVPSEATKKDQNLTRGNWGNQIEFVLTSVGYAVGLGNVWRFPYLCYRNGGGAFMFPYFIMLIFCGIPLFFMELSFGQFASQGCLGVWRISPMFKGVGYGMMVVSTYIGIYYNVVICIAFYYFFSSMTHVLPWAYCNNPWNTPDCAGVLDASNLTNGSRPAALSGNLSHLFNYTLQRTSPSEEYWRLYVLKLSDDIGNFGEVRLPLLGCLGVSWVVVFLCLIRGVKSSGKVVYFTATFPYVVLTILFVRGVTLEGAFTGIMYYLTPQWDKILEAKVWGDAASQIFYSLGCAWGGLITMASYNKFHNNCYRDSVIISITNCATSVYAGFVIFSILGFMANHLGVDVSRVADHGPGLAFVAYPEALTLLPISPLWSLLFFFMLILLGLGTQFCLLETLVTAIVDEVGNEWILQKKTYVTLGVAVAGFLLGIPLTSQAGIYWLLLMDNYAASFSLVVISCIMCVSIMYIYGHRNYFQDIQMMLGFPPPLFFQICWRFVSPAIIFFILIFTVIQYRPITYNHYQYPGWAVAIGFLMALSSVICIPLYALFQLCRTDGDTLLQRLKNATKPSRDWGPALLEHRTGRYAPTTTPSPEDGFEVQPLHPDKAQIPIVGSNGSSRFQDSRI
# [7] = Ratio of drug level from brain to plasma in mouse at 7.7 mg/kg, po after 1.5 hrs; format: ADME, organism-based; set-up: dose 7.7 mg/kg, route oral; details: brain and plasma, read-out: BPR; summary of the method: as §1
# Striatum [8] = test: Effect on plasma glycine level in rat striatum at 10 mg/kg, po; format: functional; summary of the method: as §2
# [9] = Intrinsic clearance in mouse liver microsomes; format: ADME; details: read-out: CLH
# [10] = Half life in mouse at 7.7 mg/kg, po; format: ADME, organism-based; set-up: dose 7.7 mg/kg, route oral; details: in vivo; summary of the method: as §1
# Striatum [11] = test: Induction of extracellular glycine level in rat striatum at 10 mg/kg, po after 3 hrs relative to basal level; format: functional; summary of the method: as §2
# [12] = Octanol-phosphate buffer partition coefficient, log D of the compound at pH 7.4; format: physicochemical
# Summary of the method: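 Distribution coefficient measured between 1-octanol and phosphate buffer at pH 7.4.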
# Mus musculus = test: Inhibition of L687414-induced hyperlocomotion in po dosed mouse assessed horizontal activity; format: functional
# Summary of the method: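 Oral dosing in mice against L-687,414-induced hyperlocomotion. Horizontal activity counts recorded over 60 min, mean per group, n = 8 per group. ID₅₀ is the dose producing 50% inhibition of the hyperlocomotion.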
# Salmonella typhimurium = test: Genotoxicity in Salmonella typhimurium by Ames test; format: toxicity, organism-based; details: salmonella enterica subsp. enterica serovar typhimurium
# [13] = Genotoxicity in micronucleus (unknown origin) by MNT test
# hERG (KCNH2) = hERG (KCNH2) (Homo sapiens, UniProt Q12809); test: Inhibition of human ERG channel by Patch clamp assay
# Chain of hERG (KCNH2) (Q12809 whole entry): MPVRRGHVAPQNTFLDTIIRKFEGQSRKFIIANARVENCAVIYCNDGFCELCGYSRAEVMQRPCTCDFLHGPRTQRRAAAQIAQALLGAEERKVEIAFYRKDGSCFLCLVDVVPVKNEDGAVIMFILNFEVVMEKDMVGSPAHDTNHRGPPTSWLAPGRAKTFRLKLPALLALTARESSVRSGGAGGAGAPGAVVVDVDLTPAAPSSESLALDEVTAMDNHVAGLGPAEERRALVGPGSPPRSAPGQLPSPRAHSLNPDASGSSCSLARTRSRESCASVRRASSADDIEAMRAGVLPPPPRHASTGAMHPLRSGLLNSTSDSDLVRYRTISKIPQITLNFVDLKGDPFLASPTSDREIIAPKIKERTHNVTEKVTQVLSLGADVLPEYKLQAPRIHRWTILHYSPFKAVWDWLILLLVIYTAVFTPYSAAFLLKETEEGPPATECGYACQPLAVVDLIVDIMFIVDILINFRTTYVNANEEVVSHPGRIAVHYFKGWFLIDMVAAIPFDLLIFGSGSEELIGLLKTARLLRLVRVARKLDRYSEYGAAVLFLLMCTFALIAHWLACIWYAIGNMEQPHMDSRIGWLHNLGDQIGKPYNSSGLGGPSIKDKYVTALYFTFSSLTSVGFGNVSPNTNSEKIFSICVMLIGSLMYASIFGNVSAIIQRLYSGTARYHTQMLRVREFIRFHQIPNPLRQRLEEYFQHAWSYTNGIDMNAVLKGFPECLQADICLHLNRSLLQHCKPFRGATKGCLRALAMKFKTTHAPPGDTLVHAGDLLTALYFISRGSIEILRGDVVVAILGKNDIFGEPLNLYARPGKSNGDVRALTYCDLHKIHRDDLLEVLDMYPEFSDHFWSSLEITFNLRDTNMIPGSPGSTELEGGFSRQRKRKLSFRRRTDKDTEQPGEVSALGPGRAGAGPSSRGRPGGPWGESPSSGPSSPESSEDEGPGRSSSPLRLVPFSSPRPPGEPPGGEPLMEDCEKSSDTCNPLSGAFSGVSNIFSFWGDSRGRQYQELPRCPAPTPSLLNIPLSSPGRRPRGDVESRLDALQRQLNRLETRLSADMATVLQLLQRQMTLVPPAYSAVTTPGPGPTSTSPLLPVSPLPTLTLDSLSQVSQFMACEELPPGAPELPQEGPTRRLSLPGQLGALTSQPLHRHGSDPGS
# [14] = target: T2, Sodium- and chloride-dependent glycine transporter 1 (Homo sapiens, UniProt P48067); test: Inhibition of human GlyT1 expressed in cells assessed as [3H]glycine uptake; format: cell-based
# T2 sequence (P48067 whole entry): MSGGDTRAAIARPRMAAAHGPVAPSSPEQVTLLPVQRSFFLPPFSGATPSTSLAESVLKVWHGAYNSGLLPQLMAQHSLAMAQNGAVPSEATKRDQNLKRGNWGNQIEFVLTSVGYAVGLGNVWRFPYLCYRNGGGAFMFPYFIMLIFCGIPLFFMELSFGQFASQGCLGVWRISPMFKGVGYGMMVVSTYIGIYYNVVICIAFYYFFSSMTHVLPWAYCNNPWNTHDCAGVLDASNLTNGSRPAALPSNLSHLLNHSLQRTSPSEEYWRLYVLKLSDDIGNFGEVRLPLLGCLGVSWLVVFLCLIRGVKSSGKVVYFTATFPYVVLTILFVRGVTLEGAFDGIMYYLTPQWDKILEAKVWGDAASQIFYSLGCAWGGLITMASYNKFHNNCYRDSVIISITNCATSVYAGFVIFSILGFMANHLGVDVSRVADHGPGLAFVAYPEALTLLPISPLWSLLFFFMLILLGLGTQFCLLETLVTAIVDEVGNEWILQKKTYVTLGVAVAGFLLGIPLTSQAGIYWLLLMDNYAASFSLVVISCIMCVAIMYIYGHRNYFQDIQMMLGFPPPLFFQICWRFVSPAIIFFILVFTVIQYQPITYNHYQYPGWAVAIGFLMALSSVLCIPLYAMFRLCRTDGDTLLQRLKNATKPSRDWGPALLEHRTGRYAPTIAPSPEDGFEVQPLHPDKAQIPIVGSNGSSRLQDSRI
# Summary of the method: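 [³H]-glycine uptake inhibition in cells transfected with human GlyT1. EC₅₀ values are the average of at least two independent experiments.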
# MDR1 (P-gp) = test: Efflux ratio of permeability in pig LLC-PK1 cells expressing human MDR1; format: ADME, cell-based, Sus scrofa; summary of the method: as §4
# [15] = Oral bioavailability in mouse at 7.7 mg/kg; format: ADME, organism-based; details: in vivo; summary of the method: as §1
# [16] = Intrinsic clearance in human liver microsomes; format: ADME; details: read-out: CLH
# [17] = Volume of distribution at steady state in mouse at 1.7 mg/kg, iv; format: ADME, organism-based; set-up: dose 1.7 mg/kg, route intravenous; details: in vivo, read-out: Vdss; summary of the method: as §3
# Cytochrome P450 2C19 = Cytochrome P450 2C19 (Homo sapiens, UniProt P33261); test: Inhibition of CYP2C19 (unknown origin); format: ADME
# Chain of Cytochrome P450 2C19 (P33261 whole entry): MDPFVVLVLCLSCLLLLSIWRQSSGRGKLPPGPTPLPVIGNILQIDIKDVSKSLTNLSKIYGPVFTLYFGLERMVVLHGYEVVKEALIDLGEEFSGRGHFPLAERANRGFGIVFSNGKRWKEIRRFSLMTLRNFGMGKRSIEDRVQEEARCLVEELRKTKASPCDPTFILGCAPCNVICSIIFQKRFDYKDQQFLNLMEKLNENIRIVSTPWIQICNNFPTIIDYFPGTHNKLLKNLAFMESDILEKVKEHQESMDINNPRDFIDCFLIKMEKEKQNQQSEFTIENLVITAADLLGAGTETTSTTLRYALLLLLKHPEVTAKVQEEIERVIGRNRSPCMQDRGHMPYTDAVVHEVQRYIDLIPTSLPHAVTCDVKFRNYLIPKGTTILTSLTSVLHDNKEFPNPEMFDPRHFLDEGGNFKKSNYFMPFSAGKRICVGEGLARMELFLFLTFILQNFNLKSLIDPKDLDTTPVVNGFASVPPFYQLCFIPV
# Cytochrome P450 3A4 = Cytochrome P450 3A4 (Homo sapiens, UniProt P08684); test: Inhibition of CYP3A4 (unknown origin); format: ADME
# Chain of Cytochrome P450 3A4 (P08684 whole entry): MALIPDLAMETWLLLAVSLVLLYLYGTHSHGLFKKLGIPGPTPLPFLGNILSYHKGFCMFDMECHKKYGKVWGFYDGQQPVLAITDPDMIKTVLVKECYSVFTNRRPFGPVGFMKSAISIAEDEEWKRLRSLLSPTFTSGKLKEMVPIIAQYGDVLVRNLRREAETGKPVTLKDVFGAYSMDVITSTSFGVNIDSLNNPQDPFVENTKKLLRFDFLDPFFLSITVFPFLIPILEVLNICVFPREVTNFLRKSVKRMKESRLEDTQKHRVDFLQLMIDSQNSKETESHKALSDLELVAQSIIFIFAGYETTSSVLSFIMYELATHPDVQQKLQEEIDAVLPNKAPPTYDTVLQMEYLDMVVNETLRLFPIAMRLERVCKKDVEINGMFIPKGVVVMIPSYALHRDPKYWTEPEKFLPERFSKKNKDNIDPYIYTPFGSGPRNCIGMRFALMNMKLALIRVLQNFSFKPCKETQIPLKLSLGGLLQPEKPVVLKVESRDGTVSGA
# [18] = Ratio of drug level in rat brain after 3 hrs to EC50 for human GlyT1 by [3H]glycine uptake assay
smiles,measurement,setting,value
COc1cc(C(F)(F)F)cc(SC)c1C(=O)N[C@@]1(c2ccccc2)CCCN(C)C1,fraction unbound,[1],0.017
same,fold change (FC),Striatum [2],1.7
same,Kp,[3],0.08
same,solubility,[4],147 µg/mL
same,clearance,[5],54 mL/min/kg
same,efflux ratio,MDR1A (P-gp),1.5
same,EC50,[6],0.005 µM
same,Kp at 1.5 h,[7],4.3
same,Activity,Striatum [8],713 ng/mL
same,microsomal CLint,[9],54 µL/min/mg
same,half-life,[10],4.2 h
same,fold change (FC),Striatum [11],1.5
same,logD,[12],3.12
same,inhibition,Mus musculus,Dose-dependent effect
same,ED50,Mus musculus; read-out: ID50 (the source's name),1.5 mg/kg
same,Activity,Salmonella typhimurium,Non-toxic
same,Activity,[13],Non-toxic
same,IC20,hERG (KCNH2),5.4 µM
same,EC50,[14],0.01 µM
same,efflux ratio,MDR1 (P-gp),0.9
same,bioavailability,[15],100%
same,microsomal CLint,[16],19 µL/min/mg
same,Vd,[17],8 L/kg
same,IC50,Cytochrome P450 2C19,46 µM
same,IC50,Cytochrome P450 3A4,> 50 µM
same,Ratio,[18],13
